Calls of active or inactive are those of the source. No cut-off for these calls is given here.
Legend:
[1] = system: Severe acute respiratory syndrome-related coronavirus; test: Inhibition of N7-MTase activity of N-terminal His6-tagged SARS-CoV nsp14 expressed in Escherichia coli using GpppAC4 and [3H]SAM as substrate at 50 uM preincubated with enzyme followed by substrate addition and measured after 30 mins by filter binding assay
How it was run: (§1)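 Filter binding assay in 40 mM Tris-HCl pH 8.0, 1 mM DTT, 1 mM MgCl2, 2 µM SAM, 0.1 µM 3H-SAM and 0.7 µM GpppAC4 RNA. Enzyme is nsp14 (50 nM), hRNMT (50 nM) or vaccinia D1–D12 (41 U). Compound is at 50 µM with 5% final DMSO. Reactions run 30 min at 30 °C, are stopped by ice-cold water dilution, and 3H on DEAE filters is counted. Percent inhibition is relative to a 5% DMSO control, mean of three experiments.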

Orthopoxvirus vaccinia [2] = test: Inhibition of N7-MTase activity of Vaccinia virus mRNA capping enzyme D1/D12 complex using GpppAC4 and [3H]SAM as substrate at 50 uM preincubated with enzyme followed by substrate addition and measured after 30 mins by filter binding assay; how it was run: as §1
[3] = target: RNA-N7 MTase (mRNA cap guanine-N(7) methyltransferase) (Homo sapiens, UniProt O43148); test: Inhibition of N-terminal His6-tagged human RNA-N7 MTase expressed in Escherichia coli using GpppAC4 and [3H]SAM as substrate at 50 uM preincubated with enzyme followed by substrate addition and measured after 30 mins by filter binding assay; details: probe GpppAC4 and [3H]SAM; how it was run: as §1
RNA-N7 MTase (mRNA cap guanine-N(7) methyltransferase), sequence (O43148 whole entry): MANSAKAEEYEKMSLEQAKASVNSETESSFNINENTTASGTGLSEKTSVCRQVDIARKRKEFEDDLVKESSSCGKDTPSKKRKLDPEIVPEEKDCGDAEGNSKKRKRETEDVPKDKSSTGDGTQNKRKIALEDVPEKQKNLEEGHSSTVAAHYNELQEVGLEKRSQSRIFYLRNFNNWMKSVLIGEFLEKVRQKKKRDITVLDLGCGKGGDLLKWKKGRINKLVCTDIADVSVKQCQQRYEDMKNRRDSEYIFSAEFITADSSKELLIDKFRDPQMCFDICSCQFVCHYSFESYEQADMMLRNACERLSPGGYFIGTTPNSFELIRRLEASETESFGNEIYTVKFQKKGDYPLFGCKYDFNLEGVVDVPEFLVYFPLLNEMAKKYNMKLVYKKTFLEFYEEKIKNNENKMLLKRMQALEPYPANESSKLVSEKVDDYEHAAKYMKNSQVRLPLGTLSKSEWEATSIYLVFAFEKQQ

[4] = system: Severe acute respiratory syndrome-related coronavirus; test: Inhibition of 2'-O-MTase activity of SARS-CoV nsp10/16 complex at 200 uM
Zika virus = test: Inhibition of 2'-O-methyltransferase in Zika virus at 200 uM
West Nile virus = test: Inhibition of 2'-O-methyltransferase in West-Nile virus at 200 uM
Dengue virus = test: Inhibition of 2'-O-methyltransferase in Dengue virus at 200 uM
Orthopoxvirus vaccinia [5] = test: Inhibition of 2'-O-methyltransferase activity of Vaccinia virus VP39 at 200 uM
[6] = Inhibition of N7-MTase activity of N-terminal His6-tagged SARS-CoV nsp14 expressed in Escherichia coli using GpppAC4 and [3H]SAM as substrate preincubated with enzyme followed by substrate addition and measured after 30 mins by filter binding assay; parameters: species or system Severe acute respiratory syndrome-related coronavirus
How it was run: (§2)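 Dose-response filter binding assay with nsp14 or hRNMT (each 50 nM) pre-incubated with increasing compound concentrations (5% final DMSO). Then 0.7 µM GpppAC4, 2 µM SAM and 0.1 µM 3H-SAM are added in Tris pH 8.0/DTT/MgCl2, 30 min at 30 °C. IC50 is taken from a Hill slope fit, mean of three independent experiments.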

[7] = target: mRNA cap guanine-N(7) methyltransferase (Homo sapiens, UniProt O43148); test: Inhibition of N-terminal His6-tagged human RNA-N7 MTase expressed in Escherichia coli using GpppAC4 and [3H]SAM as substrate preincubated with enzyme followed by substrate addition and measured after 30 mins by filter binding assay; how it was run: as §2
mRNA cap guanine-N(7) methyltransferase, sequence (O43148 whole entry): as above

[8] = system: Severe acute respiratory syndrome-related coronavirus; test: Binding affinity to SARS-CoV nsp14 assessed as increase in melting temperature at 1 mM at pH 7.5 by differential scanning fluorimetry
How it was run: (§3)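 Purified SARS-CoV nsp14 (5 µM) in 20 mM HEPES pH 7.5, 150 mM NaCl and 1X SYPRO orange, with 1 mM compound (DMSO stock; SAM and sinefungin from water). Protein is mixed with compound before dye is added. Fluorescence is read from 20 to 95 °C at 0.2 °C/min. Tm comes from curve fitting, and ΔTm is taken against a 5% DMSO control.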

[9] = system: Severe acute respiratory syndrome-related coronavirus; test: Binding affinity to SARS-CoV nsp14 assessed as melting temperature at 1 mM at pH 7.5 by differential scanning fluorimetry; how it was run: as §3

COC(=O)CCCN(CCO[C@@H]1[C@H](O)[C@@H](CO)O[C@H]1n1cnc2c(N)ncnc21)C[C@H]1O[C@@H](n2cnc3c(N)ncnc32)[C@H](O)[C@@H]1O
inhibition [1]: inactive
inhibition (Orthopoxvirus vaccinia [2]): 69.2%
inhibition at 0.5 h, 50 µM [3]: 32.8%
inhibition [4]: inactive
inhibition (Zika virus): inactive
inhibition (West Nile virus): inactive
inhibition (Dengue virus): inactive
inhibition (Orthopoxvirus vaccinia [5]): inactive

Nc1ncnc2c1ncn2[C@@H]1O[C@H](CN(CCO[C@@H]2[C@H](O)[C@@H](CO)O[C@H]2n2cnc3c(N)ncnc32)CC[C@H](N)C(=O)O)[C@@H](O)[C@H]1O
inhibition [1]: 72%
inhibition (Orthopoxvirus vaccinia [2]): 85.8%
inhibition at 0.5 h, 50 µM [3]: 77.4%
IC50 [6]: 40.6 µM
IC50 [7]: 10.9 µM
inhibition [4]: inactive
inhibition (Zika virus): inactive
inhibition (West Nile virus): inactive
inhibition (Dengue virus): inactive
inhibition (Orthopoxvirus vaccinia [5]): inactive

COC(=O)[C@@H](N)CCN(CCO[C@@H]1[C@H](O)[C@@H](CO)O[C@H]1n1cnc2c(N)ncnc21)C[C@H]1O[C@@H](n2cnc3c(N)ncnc32)[C@H](O)[C@@H]1O
inhibition [1]: 30.6%
inhibition (Orthopoxvirus vaccinia [2]): 32.1%
inhibition at 0.5 h, 50 µM [3]: 33.2%
inhibition [4]: inactive
inhibition (Zika virus): inactive
inhibition (West Nile virus): inactive
inhibition (Dengue virus): inactive
inhibition (Orthopoxvirus vaccinia [5]): inactive

NC(=O)[C@@H](N)CCN(CCO[C@@H]1[C@H](O)[C@@H](CO)O[C@H]1n1cnc2c(N)ncnc21)C[C@H]1O[C@@H](n2cnc3c(N)ncnc32)[C@H](O)[C@@H]1O
inhibition [1]: 13.1%
inhibition (Orthopoxvirus vaccinia [2]): 53.2%
inhibition at 0.5 h, 50 µM [3]: 12.2%
inhibition [4]: inactive
inhibition (Zika virus): inactive
inhibition (West Nile virus): inactive
inhibition (Dengue virus): inactive
inhibition (Orthopoxvirus vaccinia [5]): inactive

CCCCN(CCO[C@@H]1[C@H](O)[C@@H](CO)O[C@H]1n1cnc2c(N)ncnc21)C[C@H]1O[C@@H](n2cnc3c(N)ncnc32)[C@H](O)[C@@H]1O
inhibition [1]: inactive
inhibition (Orthopoxvirus vaccinia [2]): inactive
inhibition at 0.5 h, 50 µM [3]: 27.5%
inhibition [4]: inactive
inhibition (Zika virus): inactive
inhibition (West Nile virus): inactive
inhibition (Dengue virus): inactive
inhibition (Orthopoxvirus vaccinia [5]): inactive

Nc1ncnc2c1ncn2[C@@H]1O[C@H](CNCCO[C@@H]2[C@H](O)[C@@H](CO)O[C@H]2n2cnc3c(N)ncnc32)[C@@H](O)[C@H]1O
inhibition [1]: 31%
inhibition (Orthopoxvirus vaccinia [2]): 20.3%
inhibition at 0.5 h, 50 µM [3]: 35.2%
inhibition [4]: inactive
inhibition (Zika virus): inactive
inhibition (West Nile virus): inactive
inhibition (Dengue virus): inactive
inhibition (Orthopoxvirus vaccinia [5]): inactive

Nc1ncnc2c1ncn2[C@@H]1O[C@H](CN(CCCC(=O)O)CCO[C@@H]2[C@H](O)[C@@H](CO)O[C@H]2n2cnc3c(N)ncnc32)[C@@H](O)[C@H]1O
inhibition [1]: 43%
inhibition (Orthopoxvirus vaccinia [2]): inactive
inhibition [4]: inactive
inhibition (Zika virus): inactive
inhibition (West Nile virus): inactive
inhibition (Dengue virus): inactive
inhibition (Orthopoxvirus vaccinia [5]): inactive

Nc1ncnc2c1ncn2[C@@H]1O[C@H](CSCC[C@H](N)C(=O)O)[C@@H](O)[C@H]1O
ΔTm [8]: 6.5 °C

Nc1ncnc2c1ncn2[C@@H]1OC(CN(CCCc2ccccc2)CCO[C@@H]2[C@H](O)C(CO)O[C@H]2n2cnc3c(N)ncnc32)[C@@H](O)[C@H]1O (single isomer, unassigned)
inhibition [1]: 38.4%
inhibition (Orthopoxvirus vaccinia [2]): 11.6%
inhibition at 0.5 h, 50 µM [3]: 23.1%
IC50 [6]: 55.5 µM
IC50 [7]: > 500 µM
ΔTm [8]: 4.6 °C
Tm [9]: > 40 °C
inhibition [4]: inactive
inhibition (Zika virus): inactive
inhibition (West Nile virus): inactive
inhibition (Dengue virus): inactive
inhibition (Orthopoxvirus vaccinia [5]): inactive

COc1ccc(S(=O)(=O)N(CCO[C@@H]2[C@H](O)C(CO)O[C@H]2n2cnc3c(N)ncnc32)CC2O[C@@H](n3cnc4c(N)ncnc43)[C@H](O)[C@@H]2O)c([N+](=O)[O-])c1 (single isomer, unassigned)
inhibition [1]: 96.6%
inhibition (Orthopoxvirus vaccinia [2]): 4.6%
inhibition at 0.5 h, 50 µM [3]: 31.8%
IC50 [6]: 3.9 µM
IC50 [7]: > 500 µM
ΔTm [8]: 4.6 °C
Tm [9]: > 40 °C
inhibition [4]: inactive
inhibition (Zika virus): inactive
inhibition (West Nile virus): inactive
inhibition (Dengue virus): inactive
inhibition (Orthopoxvirus vaccinia [5]): inactive

Nc1ncnc2c1ncn2[C@@H]1OC(CN(CCO[C@@H]2[C@H](O)C(CO)O[C@H]2n2cnc3c(N)ncnc32)S(=O)(=O)c2ccc(Cl)cc2)[C@@H](O)[C@H]1O (single isomer, unassigned)
inhibition [1]: 96.2%
inhibition (Orthopoxvirus vaccinia [2]): 19.7%
inhibition at 0.5 h, 50 µM [3]: 20.2%
IC50 [6]: 1.5 µM
ΔTm [8]: 4.6 °C
Tm [9]: > 40 °C
inhibition [4]: inactive
inhibition (Zika virus): inactive
inhibition (West Nile virus): inactive
inhibition (Dengue virus): inactive
inhibition (Orthopoxvirus vaccinia [5]): inactive

Nc1ncnc2c1ncn2[C@@H]1OC(CN(CCO[C@@H]2[C@H](O)C(CO)O[C@H]2n2cnc3c(N)ncnc32)Cc2ccc(Cl)cc2)[C@@H](O)[C@H]1O (single isomer, unassigned)
inhibition [1]: 75.9%
inhibition (Orthopoxvirus vaccinia [2]): 4.5%
inhibition at 0.5 h, 50 µM [3]: 14.7%
IC50 [6]: 9.9 µM
ΔTm [8]: 4.6 °C
Tm [9]: > 40 °C
inhibition [4]: inactive
inhibition (Zika virus): inactive
inhibition (West Nile virus): inactive
inhibition (Dengue virus): inactive
inhibition (Orthopoxvirus vaccinia [5]): inactive

Nc1ncnc2c1ncn2[C@@H]1OC(CN(CCO[C@@H]2[C@H](O)C(CO)O[C@H]2n2cnc3c(N)ncnc32)Cc2ccc(Cl)c([N+](=O)[O-])c2)[C@@H](O)[C@H]1O (single isomer, unassigned)
inhibition [1]: 94%
inhibition (Orthopoxvirus vaccinia [2]): 4.3%
IC50 [6]: 2.4 µM
ΔTm [8]: 4.6 °C
Tm [9]: > 40 °C
inhibition [4]: inactive
inhibition (Zika virus): inactive
inhibition (West Nile virus): inactive
inhibition (Dengue virus): inactive
inhibition (Orthopoxvirus vaccinia [5]): inactive

Nc1ncnc2c1ncn2[C@@H]1OC(CN(CCO[C@@H]2[C@H](O)C(CO)O[C@H]2n2cnc3c(N)ncnc32)S(=O)(=O)c2ccc([N+](=O)[O-])cc2)[C@@H](O)[C@H]1O (single isomer, unassigned)
inhibition [1]: 88.6%
inhibition (Orthopoxvirus vaccinia [2]): 49.8%
inhibition at 0.5 h, 50 µM [3]: 66%
IC50 [6]: 2.6 µM
IC50 [7]: > 500 µM
ΔTm [8]: 4.6 °C
Tm [9]: > 40 °C
inhibition [4]: inactive
inhibition (Zika virus): inactive
inhibition (West Nile virus): inactive
inhibition (Dengue virus): inactive
inhibition (Orthopoxvirus vaccinia [5]): inactive

COc1cc([N+](=O)[O-])ccc1S(=O)(=O)N(CCO[C@@H]1[C@H](O)C(CO)O[C@H]1n1cnc2c(N)ncnc21)CC1O[C@@H](n2cnc3c(N)ncnc32)[C@H](O)[C@@H]1O (single isomer, unassigned)
inhibition [1]: 47.6%
inhibition (Orthopoxvirus vaccinia [2]): 5.3%
inhibition at 0.5 h, 50 µM [3]: 44.2%
IC50 [6]: 70.4 µM
IC50 [7]: 169 µM
ΔTm [8]: 4.6 °C
Tm [9]: > 40 °C
inhibition [4]: inactive
inhibition (Zika virus): inactive
inhibition (West Nile virus): inactive
inhibition (Dengue virus): inactive
inhibition (Orthopoxvirus vaccinia [5]): inactive

Nc1ncnc2c1ncn2[C@@H]1OC(CN(CCO[C@@H]2[C@H](O)C(CO)O[C@H]2n2cnc3c(N)ncnc32)S(=O)(=O)c2ccc(C(F)(F)F)cc2[N+](=O)[O-])[C@@H](O)[C@H]1O (single isomer, unassigned)
inhibition [1]: 94.6%
inhibition (Orthopoxvirus vaccinia [2]): 10.1%
inhibition at 0.5 h, 50 µM [3]: 23.3%
IC50 [6]: 5.7 µM
IC50 [7]: 276 µM
ΔTm [8]: 4.6 °C
Tm [9]: > 40 °C
inhibition [4]: inactive
inhibition (Zika virus): inactive
inhibition (West Nile virus): inactive
inhibition (Dengue virus): inactive
inhibition (Orthopoxvirus vaccinia [5]): inactive

Nc1ncnc2c1ncn2[C@@H]1O[C@H](C[C@@H](N)CC[C@H](N)C(=O)O)[C@@H](O)[C@H]1O [SINEFUNGIN]
inhibition [1]: 98.3%
inhibition (Orthopoxvirus vaccinia [2]): 99.8%
inhibition at 0.5 h, 50 µM [3]: 99.8%
IC50 [6]: 0.36 µM
IC50 [7]: < 0.05 µM
ΔTm [8]: 4.4 °C
